Assay outcomes deposited in PubChem BioAssay by Broad Institute.
S100A4 MyoIIA – inhibitors of human S100A4 binding to myosin IIA peptide. P26447. S100A4/TAMRA-MyoIIA peptide fluorescence polarization. inhibition, % at 10.7 µM. hit rate 0.14% among 360,000. AID 652163;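 active = mean inhibition of at least 70% across replicates, with every replicate also reaching that level; inconclusive = mean inhibition reaches 70% but some replicates fall short; inactive = mean inhibition below 70%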
Target sequence (P26447 whole entry, looked up): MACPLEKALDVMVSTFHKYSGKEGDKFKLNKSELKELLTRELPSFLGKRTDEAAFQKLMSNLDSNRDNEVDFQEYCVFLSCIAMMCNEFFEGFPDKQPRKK
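Material: human S100A4 monomer with TAMRA-labelled myosin IIA peptide; buffer or medium: HEPES pH 7.2 with CaCl2, KCl, NaCl, DTT, Triton; compound dosing: one concentration per compound; schedule: 5 min incubation before reading; benchmarks: neutral control DMSO, positive control TFP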
rRNA inh HTS – inhibits bacterial ribosomal RNA function over humanized ribosomes; hit rate 1.6% among 350,000; E. coli WT GFP vs humanized-ribosome RFP mutants, fluorescence, 24 h; hits give low values; DMSO median 0, no signal -100; GFP signal change (wild-type ribosome), % (test concentration not listed);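 active = significant combined selectivity score with lowered wild-type GFP, culture density cut under 30%, mutant RFP and density less affected; inactive = any of these conditions unmet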
PGC1a acetyl inh – modulators of PGC1a acetylation; inhibition, % at 15.6 µM; U2OS PGC1a acetylation, AlphaScreen anti-acetyl-lysine; with virally co-expressed GCN5 acetyltransferase; hit rate 0.17% among 350,000; AID 651687;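 active = every replicate shows inhibition of at least 40%; inconclusive = mean inhibition at least 40% but some replicate below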
Casp6 inh – caspase-6 (human) enzyme inhibition; AID 686996; hit rate 0.53% among 350,000; inhibition, % at 12.5 µM; P55212; purified caspase-6, Z-VEID-R110 cleavage fluorescence;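 active = mean inhibition across replicates at least about 35%, with every replicate also reaching that limit, limit read from the data; inconclusive = only one of the two criteria met; inactive = neither criterion met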
Target sequence (P55212 24-179 limits assumed): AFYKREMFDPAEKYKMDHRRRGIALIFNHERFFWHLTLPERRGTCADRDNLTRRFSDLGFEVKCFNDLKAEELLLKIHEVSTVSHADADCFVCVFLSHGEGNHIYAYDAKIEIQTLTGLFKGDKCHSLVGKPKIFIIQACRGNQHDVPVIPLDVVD
Target sequence (P55212 194-293 limits assumed): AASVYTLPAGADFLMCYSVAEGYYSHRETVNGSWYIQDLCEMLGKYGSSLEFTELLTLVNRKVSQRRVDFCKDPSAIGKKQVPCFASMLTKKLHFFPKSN
ARNT-TACC3 inh – ARNT/TACC3 interaction disruption | Q9Y6A5 | AlphaScreen His-ARNT PAS-B/GST-TACC3 binding, luminescence; TACC3 fragment carries E629A point mutation | inhibition, % at 9.99 µM | hit rate 0.66% among 390,000 | AID 623870;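 active = mean inhibition of replicates at least 50% and at least half of replicates each reaching 50%; inconclusive = half or more replicates reach 50% but mean below 50%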
ERAP1 HTS inh – blocks human ERAP1 aminopeptidase activity. Q9NZ08. inhibition, % at 10.7 µM. recombinant ERAP1, Leu-AMC fluorescence, 60 min. hit rate 0.15% among 340,000;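 active = mean replicate inhibition of at least 30%, or all replicates individually reaching that 30% level; inactive = mean below 30% and not every replicate reaching it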
Hits are given with their value; . = inactive; ? = inconclusive; / = not tested or not shown; ! = repeats disagree. Most compounds without a hit are left out; they make up all but 2.4% or so of the library.

SMILES | S100A4 MyoIIA | rRNA inh HTS | PGC1a acetyl inh | Casp6 inh | ARNT-TACC3 inh | ERAP1 HTS inh
COC(=O)[C@@H]1[C@@H](CO)[C@@H]2Cn3c(cccc3=O)[C@@H]2N1CC1CCOCC1 | 87.6 | . | / | 73.8 | . | .
CCCNC(=O)N1CCC2(CC1)CN(C(C)=O)[C@@H](CO)c1[nH]c3cc(OC)ccc3c12 | / | . | / | / | / | /
C[C@H](CO)N1C[C@H](C)[C@H](CN(C)Cc2ccccc2)Oc2ncc(C3=CCCC3)cc2C1=O | . | . | . | . | . | .
O=C(O)c1cc(/C=C/c2ccc(N3CCOCC3)cc2)nc2ccccc12 | . | -25 | / | . | . | .
O=C(CSc1nc2cc(Cl)ccc2s1)c1ccco1 | . | -21 | . | . | . | .
Cc1nc2c(C#N)c[nH]n2c(=O)c1Cc1ccccc1 | . | -22 | . | / | . | .
O=C(O)c1ccc(S(=O)(=O)/N=C2\C=C(Nc3ccccc3F)C(=O)c3ccccc32)cc1 | . | . | / | 99 | / | .
CC(=O)Nc1cc(OC(C)=O)c2nonc2c1OC(C)=O | / | / | 44.2 | / | . | /
O=C(Nc1cccc(F)c1)N1CC(=O)N2[C@H](CO)[C@@H](c3ccc(-c4ccccc4)cc3)[C@@H]2C1 | . | . | . | . | / | .
Cc1ccc(C)c(S(=O)(=O)/N=C2\C=C(NS(=O)(=O)c3ccccc3)C(=O)c3ccccc32)c1 | . | . | / | . | / | .
O=C(Nc1cccnc1)c1ccccc1NS(=O)(=O)c1ccc(F)cc1 | . | -32.2 | . | . | . | .
O=C1CN(Cc2ccc(F)cc2)C[C@H]2[C@@H](c3ccc(-c4ccccc4F)cc3)[C@@H](CO)N12 | . | . | . | . | / | .
COCC(=O)N1CCC2(CC1)CN(C(=O)Nc1ccccc1F)[C@H](CO)c1c2c2ccc(OC)cc2n1C | ? | . | . | . | / | .
O=C1c2ccccc2C(c2nnnn2Cc2ccccc2)N1Cc1ccc(F)cc1 (stereo unspecified) | . | . | / | . | / | /
CC(=O)Nc1ccc(/C=N/Nc2nc3ccccc3[nH]2)cc1 | . | -21 | / | . | . | .
COC(=O)c1ccccc1NCc1cc(=O)oc2cc(O)c(O)cc12 | . | -22 | / | . | . | .
O=C(Nc1ccc(C(=O)N2CCCC2)cc1)c1ccc2c(c1)OCO2 | . | . | . | 44.3 | . | .
O=C(/C=C/c1ccc(Br)o1)OCc1nc2ccsc2c(=O)[nH]1 | . | . | . | 38 | . | .
COc1ccc(OC)c(S(=O)(=O)Nc2c(F)cccc2F)c1 | / | / | . | / | . | /
C[C@H]1CN([C@@H](C)CO)C(=O)c2cc(-c3ccncc3)cnc2O[C@H]1CN(C)Cc1ccc(F)cc1 | . | . | . | . | 44 | .
c1cc[n+](CCCC[n+]2ccccc2)cc1 | . | . | . | . | . | .
CCCn1c2ccc(C)cc2c2nnc(SCCN3CCOCC3)nc21 | . | . | . | . | . | .
C[C@H](CO)N1C[C@H](C)[C@H](CN(C)C(=O)Nc2ccc3c(c2)OCO3)Oc2c(NC(=O)Nc3ccc4c(c3)OCO4)cccc2C1=O | . | . | . | . | . | .
O=C(O)c1ccc(Cn2cc(/C=C\[N+](=O)[O-])c3ccccc32)o1 | . | . | . | 37.7 | . | .
Cc1ccccc1NC(=O)C1CCN(S(=O)(=O)c2ccc3c(c2)NC(=O)C(C)S3)CC1 (stereo unspecified) | 111 | . | . | . | . | .
SMILES | S100A4 MyoIIA | rRNA inh HTS | PGC1a acetyl inh | Casp6 inh | ARNT-TACC3 inh | ERAP1 HTS inh
COC(=O)c1ccc2nc(-c3cccc(Cl)c3)c(Cc3ccsc3)n2c1 | . | . | . | . | / | .
O=C(/C=C/c1ccc(S(=O)(=O)N2CCOCC2)cc1)NCc1ccc(Cl)cc1 | . | . | / | . | 14.5 | .
CC[N+](C)(CC)CCC(c1ccccc1)C1CCCCC1 (stereo unspecified) | . | . | / | . | . | 109
NC(=O)c1nsc(C(=O)N(c2ccccc2F)C(C(=O)NCc2ccc(F)cc2)c2ccc(O)cc2)c1N (stereo unspecified) | . | -39.5 | / | . | . | .
O=C(c1ccccn1)N1C[C@@H]2[C@H](c3ccccc31)[C@H](CO)N2C(=O)CC1CC1 | . | . | . | . | . | .
CC(=O)Nc1ccc(NC(=O)COc2cccc3ccccc23)cc1 | . | . | . | . | / | .
CN(c1ccccc1)c1ccc(/C=C(\CCC(=O)O)c2nc3ccccc3s2)cc1[N+](=O)[O-] | . | . | / | 38 | . | .
O=C(NCCCn1ccnc1)c1ccco1 | / | / | . | / | . | /
CO[C@@H]1CN(C)C(=O)c2cc(NC(=O)c3ccccc3)ccc2OC[C@@H](C)NC[C@H]1C | . | . | . | . | . | .
C[C@H]1CCCCO[C@H](CN(C)C(=O)Cc2ccccc2)[C@@H](C)CN([C@@H](C)CO)C(=O)c2cc(NC(=O)CCCN(C)C)ccc2O1 | . | . | . | . | . | .
O=C(C1CC1)N1CC2(C1)[C@@H](c1ccccc1)[C@@H](CO)N2Cc1nccs1 | . | . | . | . | / | .
Cc1ccc(Cl)cc1NC(=S)N(Cc1ccccc1)Cc1cccnc1 | . | -26 | . | . | . | .
C[C@H]1CN([C@@H](C)CO)S(=O)(=O)c2ccc(C3=CCCCC3)cc2O[C@H]1CN(C)C | / | . | . | / | / | /
COc1ccc(OC)c(NC(=O)Nc2ccccc2C)c1 | / | / | . | / | . | /
COc1ccc(-c2nc3ccc(C)cn3c2Cc2ccsc2)cc1OC | . | . | . | . | / | .
N#C[C@@H]1[C@@H](c2ccccc2-c2ccccc2)[C@H](CO)N1C(=O)NC1CCCCC1 | . | . | . | . | / | .
COc1ccccc1Cn1c(=S)[nH]c2ccccc2c1=O | . | -28.1 | . | . | . | .
C[C@@H]1CCCCO[C@@H](CN(C)Cc2ccncc2)[C@@H](C)CN([C@H](C)CO)C(=O)c2cc(NS(C)(=O)=O)ccc2O1 | / | . | . | / | / | /
O=C(Nc1ccccc1F)N1CCCCN2[C@@H](CO)[C@H](c3ccc(-c4cccnc4)cc3)[C@@H]2C1 | . | -19 | . | . | . | .
CN(c1ccc(OCC(=O)Nc2ccc3[nH]c(=O)[nH]c3c2)cc1)S(=O)(=O)c1ccc(Cl)cc1 | / | / | . | / | . | /
CCOC(=O)c1c(C)c(C(=O)Nc2ccc(N(C)C)cc2)c(C)n1CC | . | -16 | . | . | . | .
O=C1CC(C(=O)Nc2ccc(Br)cc2)C2(CCCC2)O1 (stereo unspecified) | . | . | / | 39 | / | .
COc1ccc(CN(C)C[C@H]2OCCCC[C@@H](C)Oc3ccc(NC(=O)c4ccncc4)cc3C(=O)N([C@H](C)CO)C[C@H]2C)cc1 | . | . | . | . | . | .
Cc1ccc(-n2c(C)cc(/C=N/NC(=O)CC3(C)OCCO3)c2C)c(C)c1 | / | / | . | / | . | /
